Assay results reported in ChEMBL document CHEMBL3407457, “Microwave-assisted synthesis of certain pyrrolylpyridines, some derived ring systems and their evaluation as anticancer and antioxidant agents” (Eur J Med Chem, 2015).
The source made the active and inactive calls. The rule behind the calls is not given here.

Tests used:
[1] = test system: EKVX; experiment: (§1) Growth inhibition of human EKVX cells at 10 uM after 48 hrs by sulforhodamine B assay; format: functional
Procedure, shortened: (§2)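 NCI-60 primary screen: cells given a single 10 µM dose under 48 h continuous exposure. Growth/viability estimated by sulforhodamine B protein assay. Reported as percent growth of treated cells (mean graph), expressed as percent growth inhibition.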

[2] = Growth inhibition of human HOP92 cells at 10 uM after 48 hrs by sulforhodamine B assay; format: functional; conditions: HOP-92, 48 h, read-out: GI; procedure, shortened: as §2
[3] = test system: NCI-H522; experiment: Growth inhibition of human NCI-H522 cells at 10 uM after 48 hrs by sulforhodamine B assay; format: functional; conditions: for inhibition of growth at 10 µM: NCI-H522, 48 h, read-out: GI; procedure, shortened: as §2
[4] = test system: HCT-116; experiment: (§3) Growth inhibition of human HCT116 cells at 10 uM after 48 hrs by sulforhodamine B assay; format: functional; procedure, shortened: as §2
[5] = Growth inhibition of human HCT15 cells at 10 uM after 48 hrs by sulforhodamine B assay; format: functional; conditions: HCT-15, 48 h, read-out: GI; procedure, shortened: as §2
[6] = test system: Hs-578T; experiment: (§4) Growth inhibition of human Hs 578T cells at 10 uM after 48 hrs by sulforhodamine B assay; format: functional; procedure, shortened: as §2
[7] = test system: MDA-MB-468; experiment: Growth inhibition of human MDA-MB-468 cells at 10 uM after 48 hrs by sulforhodamine B assay; format: functional; conditions: for inhibition of growth at 10 µM: MDA-MB-468, 48 h, read-out: GI; procedure, shortened: as §2
[8] = test system: T47D; experiment: Growth inhibition of human T47D cells at 10 uM after 48 hrs by sulforhodamine B assay; format: functional; conditions: read-out: GI; procedure, shortened: as §2
[9] = test system: IGROV-1; experiment: Growth inhibition of human IGROV1 cells at 10 uM after 48 hrs by sulforhodamine B assay; format: functional; conditions: IGROV-1, 48 h, read-out: GI; procedure, shortened: as §2
[10] = test system: OVCAR-4; experiment: (§5) Growth inhibition of human OVCAR4 cells at 10 uM after 48 hrs by sulforhodamine B assay; format: functional; procedure, shortened: as §2
[11] = test system: CCRF-CEM; experiment: Growth inhibition of human CCRF-CEM cells at 10 uM after 48 hrs by sulforhodamine B assay; format: functional; conditions: read-out: GI; procedure, shortened: as §2
[12] = test system: HL-60(TB); experiment: Growth inhibition of human HL-60(TB) cells at 10 uM after 48 hrs by sulforhodamine B assay; format: functional; conditions: for inhibition of growth at 10 µM: HL-60, 48 h, read-out: GI
Procedure, shortened: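 NCI-60 one-dose primary screen, HL-60(TB) within the leukemia subpanel. Single 10 µM concentration, 48 h continuous exposure. Growth estimated by sulforhodamine B protein assay. Percent growth of treated cells expressed as percentage growth inhibition (GI%).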

[13] = test system: K562; experiment: Growth inhibition of human K562 cells at 10 uM after 48 hrs by sulforhodamine B assay; format: functional; conditions: for inhibition of growth at 10 µM: K562, 48 h, read-out: GI; procedure, shortened: as §2
[14] = Growth inhibition of human MOLT4 cells at 10 uM after 48 hrs by sulforhodamine B assay; format: functional; conditions: MOLT-4, 48 h, read-out: GI; procedure, shortened: as §2
[15] = Growth inhibition of human RPMI8226 cells at 10 uM after 48 hrs by sulforhodamine B assay; format: functional; conditions: RPMI-8226, 48 h, read-out: GI; procedure, shortened: as §2
[16] = test system: A498; experiment: Growth inhibition of human A498 cells at 10 uM after 48 hrs by sulforhodamine B assay; format: functional; conditions: A498, 48 h, read-out: GI; procedure, shortened: as §2
[17] = test system: ACHN; experiment: Growth inhibition of human ACHN cells at 10 uM after 48 hrs by sulforhodamine B assay; format: functional; conditions: for inhibition of growth at 10 µM: read-out: GI; procedure, shortened: as §2
[18] = test system: CAKI-1; experiment: Growth inhibition of human CAKI-1 cells at 10 uM after 48 hrs by sulforhodamine B assay; format: functional; conditions: for inhibition of growth at 10 µM: CAKI-1, 48 h, read-out: GI; procedure, shortened: as §2
[19] = test system: UO-31; experiment: (§6) Growth inhibition of human UO31 cells at 10 uM after 48 hrs by sulforhodamine B assay; format: functional; procedure, shortened: as §2
[20] = test system: LOX IMVI; experiment: (§7) Growth inhibition of human LOXIMVI cells at 10 uM after 48 hrs by sulforhodamine B assay; format: functional; procedure, shortened: as §2
[21] = test system: SK-MEL-5; experiment: Growth inhibition of human SK-MEL-5 cells at 10 uM after 48 hrs by sulforhodamine B assay; format: functional; conditions: for inhibition of growth at 10 µM: SK-MEL-5, 48 h, read-out: GI; procedure, shortened: as §2
[22] = Growth inhibition of human UACC62 cells at 10 uM after 48 hrs by sulforhodamine B assay; format: functional; conditions: UACC-62, 48 h, read-out: GI; procedure, shortened: as §2
[23] = (§8) Growth inhibition of human PC3 cells at 10 uM after 48 hrs by sulforhodamine B assay; format: functional; conditions: PC-3, 48 h, read-out: GI; procedure, shortened: as §2
[24] = test system: SNB-75; experiment: Growth inhibition of human SNB75 cells at 10 uM after 48 hrs by sulforhodamine B assay; format: functional; conditions: for inhibition of growth at 10 µM: SNB-75, 48 h, read-out: GI; procedure, shortened: as §2
[25] = test system: U-251; experiment: Growth inhibition of human U251 cells at 10 uM after 48 hrs by sulforhodamine B assay; format: functional; procedure, shortened: as §2
[26] = Antioxidant activity assessed as DPPH radical scavenging activity at 10^-4 M incubated for 30 mins by spectrophotometry; format: physicochemical; conditions: 0.5 h, 100 µM
Procedure, shortened: (§9)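 Compound at 10^-3 or 10^-4 M mixed with methanolic DPPH (0.1 mL of 1 mM stock; 3 mL total volume), shaken, kept in the dark 30 min at room temperature. Absorbance read at 517 nm. Scavenging (%) = (A_control − A_sample)/A_control × 100, where the control is DPPH in methanol alone. BHT served as reference antioxidant. Triplicate, mean ± SD of three independent experiments.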

[27] = Antioxidant activity assessed as DPPH radical scavenging activity at 10^-3 M incubated for 30 mins by spectrophotometry; format: physicochemical; conditions: 0.5 h, 1000 µM; procedure, shortened: as §9
[28] = as §1; format: functional; conditions: read-out: GI; procedure, shortened: as §2
[29] = as §3; format: functional; conditions: HCT-116, 48 h, read-out: GI; procedure, shortened: as §2
[30] = as §4; format: functional; conditions: read-out: GI; procedure, shortened: as §2
[31] = as §5; format: functional; conditions: OVCAR-4, 48 h, read-out: GI; procedure, shortened: as §2
[32] = as §6; format: functional; conditions: UO-31, 48 h, read-out: GI; procedure, shortened: as §2
[33] = as §7; format: functional; conditions: LOX IMVI, read-out: GI; procedure, shortened: as §2
[34] = test system: PC-3; experiment: as §8; format: functional; procedure, shortened: as §2

CC1CCCc2c1nc1[nH]c(=S)n(-c3ccccc3)c(=N)c1c2-c1cccn1C (configuration not stated)
growth inhibition (GI) [1]: inactive
inhibition of growth at 10 µM [2]: 23.6%
inhibition of growth at 10 µM [3]: 21.5%
growth inhibition (GI) [4]: inactive
inhibition of growth at 10 µM [5]: 14.1%
growth inhibition (GI) [6]: inactive
inhibition of growth at 10 µM [7]: 11.4%
inhibition of growth at 10 µM [8]: 19.3%
inhibition of growth at 10 µM [9]: 10.6%
growth inhibition (GI) [10]: inactive
inhibition of growth at 10 µM [11]: 15.6%
growth inhibition (GI) [12]: inactive
inhibition of growth at 10 µM [13]: 12.1%
inhibition of growth at 10 µM [14]: 23.8%
inhibition of growth at 10 µM [15]: 47.6%
inhibition of growth at 10 µM [16]: 8.6%
inhibition of growth at 10 µM [17]: 12.3%
inhibition of growth at 10 µM [18]: 13.8%
growth inhibition (GI) [19]: inactive
growth inhibition (GI) [20]: inactive
inhibition of growth at 10 µM [21]: 16.3%
inhibition of growth at 10 µM [22]: 18.4%
inhibition of growth at 10 µM [23]: 12.5%
growth inhibition (GI) [24]: inactive
growth inhibition (GI) [25]: inactive

CC1CCCc2c1nc(NC(=S)NC(=O)c1ccccc1)c(C#N)c2-c1cccn1C (configuration not stated)
inhibition (INH) [26]: 11%
inhibition (INH) [27]: 23%
inhibition of growth at 10 µM [28]: 14.2%
inhibition of growth at 10 µM [2]: 32%
inhibition of growth at 10 µM [3]: 22.4%
inhibition of growth at 10 µM [29]: 19.5%
inhibition of growth at 10 µM [5]: 20.1%
inhibition of growth at 10 µM [30]: 38.1%
inhibition of growth at 10 µM [7]: 32.7%
inhibition of growth at 10 µM [8]: 40.6%
inhibition of growth at 10 µM [9]: 38.8%
inhibition of growth at 10 µM [31]: 27.6%
inhibition of growth at 10 µM [11]: 27.5%
inhibition of growth at 10 µM [12]: 35.9%
inhibition of growth at 10 µM [13]: 33.5%
inhibition of growth at 10 µM [14]: 31.4%
inhibition of growth at 10 µM [15]: 36.7%
inhibition of growth at 10 µM [16]: 22.6%
inhibition of growth at 10 µM [17]: 31.4%
inhibition of growth at 10 µM [18]: 31.9%
inhibition of growth at 10 µM [32]: 51.4%
inhibition of growth at 10 µM [33]: 29.6%
inhibition of growth at 10 µM [21]: 12.8%
inhibition of growth at 10 µM [22]: 24.7%
inhibition of growth at 10 µM [23]: 28.4%
inhibition of growth at 10 µM [24]: 31.9%
inhibition of growth at 10 µM ([25]; U-251, 48 h, read-out: GI): 15.8%

CC1CCCc2c1nc1ncn3ncnc3c1c2-c1cccn1C (configuration not stated)
growth inhibition (GI) [1]: inactive
inhibition of growth at 10 µM [2]: 10.1%
growth inhibition (GI) [3]: inactive
growth inhibition (GI) [4]: inactive
inhibition of growth at 10 µM [5]: 6.3%
growth inhibition (GI) [6]: inactive
growth inhibition (GI) [7]: inactive
inhibition of growth at 10 µM [8]: 11.8%
inhibition of growth at 10 µM [9]: 7.9%
inhibition of growth at 10 µM [31]: 6.1%
inhibition of growth at 10 µM [11]: 10.3%
inhibition of growth at 10 µM [12]: 8.5%
growth inhibition (GI) [13]: inactive
inhibition of growth at 10 µM [14]: 20.4%
inhibition of growth at 10 µM [15]: 12.2%
inhibition of growth at 10 µM [16]: 5.7%
growth inhibition (GI) [17]: inactive
growth inhibition (GI) [18]: inactive
growth inhibition (GI) [19]: inactive
growth inhibition (GI) [20]: inactive
growth inhibition (GI) [21]: inactive
inhibition of growth at 10 µM [22]: 8.3%
growth inhibition (GI) [34]: inactive
growth inhibition (GI) [24]: inactive
growth inhibition (GI) [25]: inactive

CC1CCCc2c1nc1ncn(N)c(=N)c1c2-c1cccn1C (configuration not stated)
inhibition of growth at 10 µM [28]: 16.2%
inhibition of growth at 10 µM [2]: 11.3%
inhibition of growth at 10 µM [3]: 10.4%
inhibition of growth at 10 µM [29]: 11.7%
inhibition of growth at 10 µM [5]: 13.4%
inhibition of growth at 10 µM [30]: 10.7%
growth inhibition (GI) [7]: inactive
inhibition of growth at 10 µM [8]: 17.5%
inhibition of growth at 10 µM [9]: 12.4%
growth inhibition (GI) [10]: inactive
inhibition of growth at 10 µM [11]: 30.1%
inhibition of growth at 10 µM [12]: 11.6%
inhibition of growth at 10 µM [13]: 18.3%
inhibition of growth at 10 µM [14]: 29.2%
inhibition of growth at 10 µM [15]: 38.6%
inhibition of growth at 10 µM [16]: 14.6%
growth inhibition (GI) [17]: inactive
growth inhibition (GI) [18]: inactive
inhibition of growth at 10 µM [32]: 7.3%
growth inhibition (GI) [20]: inactive
inhibition of growth at 10 µM [21]: 10.5%
inhibition of growth at 10 µM [22]: 16.9%
inhibition of growth at 10 µM [23]: 20.4%
inhibition of growth at 10 µM [24]: 10.7%
growth inhibition (GI) [25]: inactive
